Experiments:
[1] = target: T1, Adenosine receptor A1 (Rattus norvegicus, UniProt P25099); test: Binding affinity towards adenosine A1 receptor using [3H]N-cyclohexyladenosine in rat whole brain membranes.; format: cell membranes
T1 sequence (P25099 whole entry): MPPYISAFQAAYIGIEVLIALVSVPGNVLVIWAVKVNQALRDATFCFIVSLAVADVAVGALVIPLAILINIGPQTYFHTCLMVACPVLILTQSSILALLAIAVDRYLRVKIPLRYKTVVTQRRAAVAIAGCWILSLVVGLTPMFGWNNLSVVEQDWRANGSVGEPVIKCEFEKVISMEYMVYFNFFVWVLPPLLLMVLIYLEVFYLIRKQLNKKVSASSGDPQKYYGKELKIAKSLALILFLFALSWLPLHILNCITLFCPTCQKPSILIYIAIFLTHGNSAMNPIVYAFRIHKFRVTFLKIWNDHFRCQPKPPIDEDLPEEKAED
Procedure, shortened: (§1)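 Radioligand displacement on rat membranes: A1 used [3H]N6-cyclohexyladenosine ([3H]CHA) with whole-brain membranes, and A2 used [3H]NECA with striatal membranes. The procedure follows an earlier report. Each value is the mean of three or more independent experiments.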

[2] = target: Adenosine A2 receptor (Rattus norvegicus, UniProt P29276+P30543); test: Binding affinity against Adenosine-2 receptor with [3H]-NECA in rat striatal membranes.; format: cell membranes; procedure, shortened: as §1
[3] = target: Adenosine receptors; A1 & A2 (Rattus norvegicus) (UniProt P29276+P25099+P30543); test: Ratio of Ki at A2 and A1 receptors; format: protein assay

| SMILES | Ki [1] | Ki [2] | Ratio [3] |
| --- | --- | --- | --- |
| CCc1nnc2c(NC3CCC3)nc3ccccc3n12 | 0.058 µM | 1.71 µM | 29 |
| CCc1nnc2c(Nc3ccccc3)nc3ccccc3n12 | 0.63 µM | 11.8 µM | 18.7 |
| Cc1nnc2c(NC3CCCC3)nc3ccccc3n12 | 0.034 µM | 2.7 µM | 79 |
| CCN(CC)c1nc2ccccc2n2cnnc12 | 8.9 µM | 18.8 µM | 2.1 |
| CCCc1nnc2c(NC3CCCC3)nc3ccccc3n12 | 0.039 µM | 1.83 µM | 47 |
| CCc1nnc2c(NC3CC3)nc3ccccc3n12 | 0.26 µM | 4.5 µM | 17.3 |
| CCc1nnc2c(NC3CCCCC3)nc3ccccc3n12 | 0.08 µM | 4 µM | 50 |
| CCc1nnc2c(NC3CC4CCC3C4)nc3ccccc3n12 (stereo not given) | 0.044 µM | 6.1 µM | 139 |

More lines, in order of falling Ki [1], values ahead:

| Ki [1] | Ki [2] | Ratio [3] | SMILES |
| --- | --- | --- | --- |
| 2.3 µM | 7 µM | 3 | CC(C)Nc1nc2ccccc2n2cnnc12 |
| 0.33 µM | 22 µM | 67 | CCc1nnc2c(NCC(C)O)nc3ccccc3n12 (stereo not given) |
| 0.24 µM | 4.2 µM | 17.5 | CCc1nnc2c(NC(C)C)nc3ccccc3n12 |
| 0.181 µM | 6.7 µM | 37 | c1ccc2c(c1)nc(NC1CCCC1)c1nncn12 |
| 0.055 µM | > 10 µM | > 182 | CCCCc1nnc2c(NC3CCCC3)nc3ccccc3n12 |
| 0.028 µM | 3 µM | 107 | CCc1nnc2c(NC3CCCC3)nc3ccccc3n12 |
| 0.0073 µM | 1.01 µM | 138 | FC(F)(F)c1nnc2c(NC3CCCC3)nc3ccccc3n12 |
